# Screens (PubChem)
# Compounds with a hit are over-represented: about 1.2% of the library has one in this group of screens.
# ARNT-TACC3 inh: disruptors of ARNT/TACC3 protein interaction, primary screen, biochemical, AlphaScreen, single concentration; AlphaScreen His-ARNT PAS-B/GST-TACC3 binding, luminescence; TACC3 fragment carries E629A point mutation; inhibition, % at 9.99 µM; 390,000 tested, 0.66% active; AID 623870, 2012;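 active = mean inhibition of replicates at least 50% and at least half of replicates each reaching 50%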;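 note: 0% = complete ARNT plus TACC3 wells and 100% = ARNT alone without TACC3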
# CaV13 FRET inh: Primary screen for inhibitors of IQ motif and Ca2+-dependent inactivation inhibitor domain binding in CACNA1D, Förster resonance energy transfer in living cells, … | HEK cells, CFP/YFP FRET ICDI-IQ, plate reader, 10 min; percent FRET-ratio fall versus neutral wells | inhibition, % at 12.3 µM | 340,000 tested, 0.098% active | AID 743397;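 active = mean replicate inhibition of at least 30% and at least 1% of replicates passing that level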;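 note: 0% = median of the neutral control wells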
# CAL PDZ FP-1: CAL PDZ peptide-binding inhibitors, primary screen, biochemical, fluorescence polarization, Cer-tagged CAL PDZ, HTS; Golgi-associated PDZ and coiled-coil motif-containing protein (Homo sapiens), Q9HD26; 330,000 tested, 0.02% active; inhibition, % at 20 µM; purified CAL PDZ, TMR-peptide fluorescence polarization, 1 h;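 active = highest replicate inhibition of at least 40%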;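 note: plate controls were DMSO neutral control wells for no effect and unlabeled competitor peptide control wells for full effect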
#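 System: tagged CAL PDZ domain. Schedule: 1 h room-temperature incubation prior to read. Signal: fluorescence polarization (mP). Measure: percent inhibition from loss of millipolarization.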
# CAL PDZ FP-2: untagged CAL PDZ binding inhibitors, primary screen, biochemical, fluorescence polarization, HTS | purified CAL PDZ, TMR-peptide fluorescence polarization, 1 h | inhibition, % at 24.9 µM | Golgi-associated PDZ and coiled-coil motif-containing protein (Homo sapiens), Q9HD26 | 300,000 tested, 0.92% active;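 active = mean inhibition of at least 30% with at least half of replicates also reaching 30%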;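 note: 0% = DMSO neutral control and 100% = excess unlabeled competitor peptide PRC23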
# ARNT Alpha ctr: AlphaScreen signal interference compounds, dose response, artefact control for ARNT-TACC3 interaction inhibitor project, biochemical, luminescence, cherry-pick; shares compounds with ARNT-TACC3 inh; His-ARNT PASB-GST AlphaScreen artifact counter-screen; 1,200 tested, 50% active; AID 651705, 2012; AC50, µM (titrated, usually from 68 µM), for the others: top-dose activity change, negative = signal decrease;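 active = every separate test run was called active for a drop in luminescence, with AC50 within twice the top valid dose, actives reach about 71 µM in these data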
# Active calls of the source: *; nt = not tested or not shown; + = active, no number; [ ] = remark or other dose.
SMILES,ARNT-TACC3 inh,CaV13 FRET inh,CAL PDZ FP-1,CAL PDZ FP-2,others
N#CC1=C(N)Oc2cc(O)ccc2C1c1ccncc1 (stereo not drawn),0.6,nt,-1.5,-25.4,
O=S(=O)(N[C@@H]1CC[C@@H](CCn2cc(-c3ccccn3)nn2)O[C@H]1CO)c1cccc(F)c1,91.5*,nt,nt,nt,ARNT Alpha ctr=59.9µM*
O=C(Nc1nc(-c2ccccn2)cs1)c1cc(Cl)ccc1[N+](=O)[O-],57.9*,-2.8,-2.3,-0.6,ARNT Alpha ctr=18.5µM*
CC(C)(C)NC(=O)/C(=C/c1ccccc1F)NC(=O)c1ccc([N+](=O)[O-])cc1,-6.8,-4.3,0.5,-3.9,
CC(=O)Nc1ccc2nc3ccccc3nc2c1,32.1*,-66.5,-0.7,-2.0,ARNT Alpha ctr=-13.8%
Brc1ccc(OCc2nc(-c3ccccn3)n[nH]2)cc1,57.6*,nt,-0.5,-3.9,ARNT Alpha ctr=22.5µM*
Cc1csc(NC(=O)CSc2ccc(-c3ccccn3)nn2)n1,60.7*,-7.0,-1.3,10.6,ARNT Alpha ctr=16.1µM*
C[C@H](CO)N1C[C@H](C)[C@H](CN(C)C(=O)C2CCCCC2)Oc2ncc(-c3ccccc3)cc2C1=O,7.7,nt,nt,nt,
Cc1ccc(SCc2noc(C(=O)NCC3CCCO3)c2C(=O)O)cc1C (stereo not drawn),-1.2,-8.4,0.6,-1.7,
CN(CC1CCCO1)S(=O)(=O)c1ccc(C(=O)N2CCN(c3ccccc3)CC2)cc1 (stereo not drawn),-2.8,-6.6,-0.4,+,
Cc1cc(C)cc(NC2=CC(=O)CC(c3ccco3)C2)c1 (stereo not drawn),-9.9,-4.4,-1.3,nt,
c1ccc(CN2CCN(CCCNc3ccc4nnc(-c5ccccc5)n4n3)CC2)cc1,56.7*,nt,-17.3,nt,ARNT Alpha ctr=70.9µM*
C[C@@H]1CCCCO[C@@H](CN(C)CC2CC2)[C@@H](C)CN([C@H](C)CO)C(=O)c2cc(NC(=O)CCC(F)(F)F)ccc2O1,-4.9,nt,nt,nt,
C[C@H](CO)N1C[C@H](C)[C@H](CN(C)C(=O)Nc2ccccc2)OCCCC[C@H](C)Oc2ccc(NC(=O)C3CCCCC3)cc2C1=O,-0.6,nt,nt,nt,
O=C(NCCSc1ccccn1)c1ccc(Cl)cc1Cl,-2.4,-0.6,11.4,32.7*,
O=C(NCCSc1ccccn1)c1ccc(Cl)cc1,14.0,-6.4,-0.1,0.8,
Cc1ccc(-c2nn(CCC#N)cc2C=C(C#N)C#N)cc1,-3.7,-6.3,-2.9,-0.7,
COc1ccc(/C=N/NC(=O)Cn2nc([N+](=O)[O-])cc2C)c(OC)c1OC,-3.6,-0.2,0.8,1.9,
Cc1cc(C(=O)Nc2nc(-c3ccccn3)cs2)ccc1[N+](=O)[O-],30.1,0.8,0.6,-4.5,
CC(=O)c1cccc(-c2ccnc3c2CC(C(=O)NCc2ccc(F)c(F)c2)O3)c1 (stereo not drawn),nt,43.7*,nt,nt,
O=C(COc1ccc(Br)cc1)Nc1ccccc1C(=O)N1CCOCC1,-5.2,-2.9,-0.6,-4.5,
Cc1ccc(CNc2nc(-c3ccccn3)nnc2-c2ccccc2)cc1C,nt,nt,nt,nt,ARNT Alpha ctr=2.75µM*
CC(C)NC(=O)N(C)C[C@H]1Oc2ccc(NC(=O)C3CC3)cc2C(=O)N([C@@H](C)CO)C[C@H]1C,-3.7,nt,nt,nt,
C[C@H](CO)N1C[C@H](C)[C@H](CN(C)S(=O)(=O)c2cccs2)OCCCC[C@H](C)Oc2ccc(NC(=O)c3ccncc3)cc2C1=O,-5.8,nt,nt,nt,
O=C(O)C[C@@H]1CC[C@@H]2[C@H](COC[C@H](O)CN2S(=O)(=O)c2ccc(F)cc2)O1,1.9,nt,nt,nt,
SMILES,ARNT-TACC3 inh,CaV13 FRET inh,CAL PDZ FP-1,CAL PDZ FP-2,others
O=C(OCC(=O)c1ccccc1)C1=NN(c2ccccc2)C(=O)CC1,-24.1,-2.8,-0.1,nt,
Cc1cccc(CNc2nc(-c3ccccn3)nnc2-c2ccccc2)c1,nt,nt,nt,nt,ARNT Alpha ctr=2.08µM*
CN(C)S(=O)(=O)c1cccc(NC(=S)N/N=C/c2cccc(O)c2)c1,16.9,-6.8,-1.6,-1.2,
O=C(Nc1ccc(Cl)cn1)Nc1ccc(Cl)cn1,-8.4,-18.8,-1.1,47.4*,
C[C@@H]1CN([C@H](C)CO)C(=O)c2cc(NS(=O)(=O)c3ccc(F)cc3)ccc2O[C@H]1CN(C)Cc1ccccc1,-4.7,nt,nt,nt,
COc1ccccc1CN1[C@H](CO)[C@@H]2c3ccccc3N(C(=O)C3CCC3)C[C@@H]21,-6.5,nt,nt,nt,
CC=Cc1ccc2n(c1=O)C[C@H]1[C@H](CO)[C@@H](C(=O)NC3CCC3)[C@@H]2N1S(=O)(=O)c1cn(C)cn1 (mixture of isomers),+,nt,nt,nt,ARNT Alpha ctr=-1.6%[38 µM]
CSCCC(NC(=O)COc1cccc2ccccc12)C(=O)O (stereo not drawn),-9.0,-2.2,-0.2,69.8*,
CCOC(=O)c1c(C)[nH]c(N=Nc2cccc(C)c2)c1C,36.2*,nt,-3.1,-2.1,ARNT Alpha ctr=21.3µM*
O=C(NCC[C@@H]1CC[C@H](NC(=O)C2CC2)[C@@H](CO)O1)c1cnccn1,4.1,nt,nt,nt,
O=S(=O)(N[C@H]1CC[C@@H](CCn2cc(-c3ccccn3)nn2)O[C@@H]1CO)c1cccc(Cl)c1,95.5*,nt,nt,nt,ARNT Alpha ctr=47.6µM*
Brc1ccc2cccnc2c1,0.8,-3.7,-0.3,-5.9,
C/C=C/c1cnc2c(c1)C(=O)N([C@H](C)CO)C[C@@H](C)[C@@H](CN(C)S(=O)(=O)c1ccccc1F)O2,8.8,nt,nt,nt,
N#Cc1ccc(CC(=O)c2ccccc2)[nH]c1=O,+,-15.0,23.7,-5.3,ARNT Alpha ctr=-11.6%
c1ccc(-c2nnc(-c3ccccn3)nc2NCc2cccnc2)cc1,nt,nt,nt,nt,ARNT Alpha ctr=0.689µM*
CCN(CC)S(=O)(=O)c1ccc(N2CC(C(=O)NCCc3ccc(Cl)cc3)CC2=O)cc1 (stereo not drawn),7.8,-5.8,-0.5,-4.0,
O=C(CSc1ccc(-c2ccccn2)nn1)Nc1cccc(F)c1,74.0*,-3.3,0.7,-3.4,ARNT Alpha ctr=12.2µM*
c1ccc(-c2cn(C[C@H]3CC[C@H](Cn4cc(-c5ccccn5)nn4)O3)nn2)nc1,72.0*,-2.9,0.5,-3.2,ARNT Alpha ctr=7.78µM*
O=C(NCCN1CCCCC1)c1ccc(/C=N/O)nc1,26.5,-4.9,-0.5,0.8,
O=C(O)c1ccc(C2CCCCC2)cn1,63.3*,nt,-1.1,-0.8,ARNT Alpha ctr=-22.0%
Cc1noc(C)c1NC(=O)Nc1ccc2c(c1)C(=O)N([C@H](C)CO)C[C@@H](C)[C@H](CN(C)Cc1ccc(C(F)(F)F)cc1)OCCCC[C@@H](C)O2,8.7,nt,nt,nt,
CC(C)NC(=O)COc1cccc2ccccc12,2.6,-2.5,-0.3,-5.6,
CN(C)C(=O)CSc1cccc2cccnc12,60.4*,nt,-0.3,-2.1,ARNT Alpha ctr=15µM*
O=C(C[C@H]1CC[C@@H](NC(=O)c2ccccc2)[C@H](CO)O1)Nc1ccc(-c2ccccc2)cc1,50.6*,nt,nt,nt,ARNT Alpha ctr=-1.0%[42 µM]
